Measurements taken from ChEMBL document CHEMBL4627405, “A Venomics Approach Coupled to High-Throughput Toxin Production Strategies Identifies the First Venom-Derived Melanocortin Receptor Agonists” (J Med Chem, 2020).
Active and inactive are the calls of the source. No cut-off for these calls is given here. Positions of bridges follow the written chain, without caps; N, C: chain ends. Residues, ends and D or L forms follow the SMILES beside them.

Assays:
[1] = target: Potassium voltage-gated channel subfamily KQT member 1 (Homo sapiens, UniProt P51787); experiment: Inhibition of human Kv7.1 at 100 uM
How it was run: (§1)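 Potassium currents were recorded by two-electrode voltage clamp in oocytes 1–4 days after injecting 50 nl cRNA (1 ng/nl), at 18–22 °C. Bath was 96 mM NaCl, 2 mM KCl, 1.8 mM CaCl2, 2 mM MgCl2, 5 mM HEPES pH 7.4. Toxin was bath-applied at 100 µM. Currents were filtered at 0.5 kHz and sampled at 2 kHz.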

[2] = target: Potassium voltage-gated channel subfamily A member 4 (Homo sapiens) (UniProt P22459); experiment: Inhibition of human Kv1.4 at 100 uM; how it was run: as §1
[3] = target: Sodium channel protein type 5 subunit alpha (Homo sapiens, UniProt Q14524); experiment: Inhibition of human NaV1.5 at 100 uM
How it was run: (§2)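 Two-electrode voltage clamp of oocytes injected with 50 nl cRNA (1 ng/nl) and recorded 1–4 days later at 18–22 °C. Bath was 96 mM NaCl, 2 mM KCl, 1.8 mM CaCl2, 2 mM MgCl2, 5 mM HEPES pH 7.4. Toxin was applied to the bath at 100 µM. Currents were evoked by 100 ms depolarisation to the voltage of maximal sodium current, filtered at 2 kHz and sampled at 20 kHz.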

Melanocortin receptor 4 [4] = target: T1, Melanocortin receptor 4 (Homo sapiens, UniProt P32245); experiment: Agonist activity at human MC4R expressed in HEK293 cells assessed as stimulation of cAMP accumulation at 100 uM incubated for 3 hrs by luciferase reporter gene assay; format: functional, cell-based
Melanocortin receptor 5 = Melanocortin receptor 5 (Homo sapiens, UniProt P33032); experiment: Displacement of [125I]-NDP-alpha-MSH from human MC5R expressed in CHO-K1 cell membranes incubated for 3 hrs by top-count beta counting
How it was run: (§3)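 Membranes were from CHO cells stably expressing hMC1R, hMC4R or hMC5R, or from HEK293 cells expressing hMC3R. Competition used 50 pM 125I-NDP-α-MSH with varied competitor, 3 h at room temperature, in 25 mM HEPES pH 7.4, 1 mM MgCl2, 1 mM CaCl2, 0.2 g/L BSA. Nonspecific binding was set with 1 µM NDP-α-MSH. Samples were filtered on PEI-treated GF/C and scintillation counted. At least three experiments in duplicate, mean ± SEM.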

[5] = target: Potassium voltage-gated channel subfamily A member 5 (Homo sapiens) (UniProt P22460); experiment: Inhibition of human Kv1.5 at 100 uM; how it was run: as §1
HEK293 = experiment: Effect on cAMP production in HEK293 cells at 100 uM incubated for 3 hrs by luciferase reporter gene assay; format: functional, cell-based; conditions: Homo sapiens
[6] = target: Sodium channel protein type 8 subunit alpha (Homo sapiens) (UniProt Q9UQD0); experiment: Inhibition of human NaV1.6 at 100 uM; how it was run: as §2
[7] = target: Voltage-gated inwardly rectifying potassium channel KCNH2 (Homo sapiens, UniProt Q12809); experiment: Inhibition of human Kv11.1 at 100 uM; how it was run: as §1
[8] = target: Voltage-gated potassium channel KCNC1 (Homo sapiens) (UniProt P48547); experiment: Inhibition of human Kv3.1 at 100 uM; how it was run: as §1
Melanocortin receptor 4 [9] = target: T1, Melanocortin receptor 4; experiment: Displacement of [125I]-NDP-alpha-MSH from human MC4R expressed in CHO-K1 cell membranes incubated for 3 hrs by top-count beta counting; how it was run: as §3
[10] = target: Neuronal acetylcholine receptor subunit alpha-7 (Homo sapiens) (UniProt P36544); experiment: Inhibition of human nAChR alpha7
[11] = target: Potassium voltage-gated channel subfamily A member 6 (Homo sapiens) (UniProt P17658); experiment: Inhibition of human Kv1.6 at 100 uM; how it was run: as §1
[12] = target: Voltage-gated delayed rectifier potassium channel KCNH1 (Homo sapiens) (UniProt O95259); experiment: Inhibition of human Kv10.1 at 100 uM; how it was run: as §1
[13] = target: G protein-activated inward rectifier potassium channel 1 (Homo sapiens) (UniProt P48549); experiment: Inhibition of human GIRK1 at 100 uM
How it was run: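 Two-electrode voltage clamp of cRNA-injected oocytes at 18–22 °C, holding at −70 mV. Oocytes were superfused with high-K+ solution (96 mM KCl, 2 mM NaCl, 1 mM MgCl2, 1.8 mM CaCl2, 5 mM HEPES pH 7.5). Toxin was applied to the bath at 100 µM. Currents were filtered at 0.05 kHz and sampled at 0.1 kHz.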

[14] = target: Sodium channel protein type 3 subunit alpha (Homo sapiens) (UniProt Q9NY46); experiment: Inhibition of human NaV1.3 at 100 uM; how it was run: as §2
[15] = target: Sodium channel protein type 1 subunit alpha (Homo sapiens) (UniProt P35498); experiment: Inhibition of human NaV1.1 at 100 uM; how it was run: as §2
[16] = target: Sodium channel protein type 2 subunit alpha (Homo sapiens) (UniProt Q99250); experiment: Inhibition of human NaV1.2 at 100 uM; how it was run: as §2
Melanocortin receptor 3 = Melanocortin receptor 3 (Homo sapiens, UniProt P41968); experiment: Displacement of [125I]-NDP-alpha-MSH from human MC3R expressed in HEK293 cell membranes incubated for 3 hrs by top-count beta counting
[17] = target: T2, Melanocyte-stimulating hormone receptor (Homo sapiens, UniProt Q01726); experiment: Displacement of [125I]-NDP-alpha-MSH from human MC1R expressed in CHO-K1 cell membranes incubated for 3 hrs by top-count beta counting; how it was run: as §3
Target sequence in this assay (Q01726 whole entry): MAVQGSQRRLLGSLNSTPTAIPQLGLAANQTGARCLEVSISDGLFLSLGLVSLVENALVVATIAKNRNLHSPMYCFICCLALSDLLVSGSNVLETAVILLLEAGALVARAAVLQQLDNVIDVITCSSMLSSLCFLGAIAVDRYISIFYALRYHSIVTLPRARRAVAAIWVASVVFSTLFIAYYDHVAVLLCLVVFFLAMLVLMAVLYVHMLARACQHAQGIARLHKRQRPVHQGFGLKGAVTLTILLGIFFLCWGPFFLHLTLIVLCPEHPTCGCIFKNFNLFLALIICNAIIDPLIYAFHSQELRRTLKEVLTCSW

[18] = target: Potassium voltage-gated channel subfamily B member 1 (Homo sapiens) (UniProt Q14721); experiment: Inhibition of human Kv2.1 at 100 uM; how it was run: as §1
[19] = target: Potassium voltage-gated channel subfamily A member 1 (Homo sapiens) (UniProt Q09470); experiment: Inhibition of human Kv1.1 at 100 uM; how it was run: as §1
[20] = target: A-type voltage-gated potassium channel KCND3 (Homo sapiens, UniProt Q9UK17); experiment: Inhibition of human Kv4.3 at 100 uM; how it was run: as §1
[21] = target: Sodium channel protein type 4 subunit alpha (Homo sapiens) (UniProt P35499); experiment: Inhibition of human NaV1.4 at 100 uM; how it was run: as §2
Melanocortin receptor 4 [22] = target: T1, Melanocortin receptor 4; experiment: Displacement of [125I]-NDP-alpha-MSH from human MC4R expressed in CHO-K1 cell membranes incubated for 3 hrs by top-count beta counting relative to control; conditions: concentration not given here; how it was run: as §3
[23] = target: Potassium voltage-gated channel subfamily A member 3 (Homo sapiens) (UniProt P22001); experiment: Inhibition of human Kv1.3 at 100 uM; how it was run: as §1
[24] = target: T2, Melanocyte-stimulating hormone receptor; experiment: Agonist activity at N-terminal HA-tagged and C-terminal FLAG-tagged human MC1R expressed in HEK293 cells assessed as stimulation of cAMP accumulation at 100 uM incubated for 3 hrs by luciferase reporter gene assay; format: functional, cell-based
Target sequence in this assay (Q01726 whole entry, looked up): as the sequence (Q01726 whole entry) above

[25] = target: Voltage-dependent T-type calcium channel subunit alpha-1I (Homo sapiens) (UniProt Q9P0X4); experiment: Inhibition of human Cav3.3 at 100 uM
How it was run: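 Oocyte two-electrode voltage clamp at 18–22 °C, 1–4 days after cRNA injection (50 nl, 1 ng/nl). Toxin was bath-applied at 100 µM. Currents were carried by 10 mM Ba2+ and elicited by 200 ms depolarisations from −90 mV to between −50 and +30 mV, filtered at 0.5 kHz and sampled at 2 kHz.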

[26] = target: Acetylcholine receptor; alpha1/beta1/delta/gamma (Homo sapiens) (UniProt P02708+P07510+P11230+Q07001); experiment: Inhibition of human nAChR alpha1(2)beta1gammadelta; format: protein-complex assay
Melanocortin receptor 4 [27] = target: T1, Melanocortin receptor 4; experiment: Antagonist activity at human MC4R transiently expressed in HEK293 cells assessed as reduction in alpha-MSH-induced cAMP accumulation at 100 uM incubated for 3 hrs by luciferase reporter gene assay
[28] = target: Potassium voltage-gated channel subfamily A member 2 (Homo sapiens) (UniProt P16389); experiment: Inhibition of human Kv1.2 at 100 uM; how it was run: as §1
[29] = target: Sodium channel protein type 10 subunit alpha (Homo sapiens) (UniProt Q9Y5Y9); experiment: Inhibition of human NaV1.8 at 100 uM
[30] = target: Potassium voltage-gated channel subfamily KQT member 3 (Homo sapiens) (UniProt O43525); experiment: Inhibition of human Kv7.3 at 100 uM; how it was run: as §1
[31] = target: T2, Melanocyte-stimulating hormone receptor; experiment: Activity at N-terminal HA-tagged and C-terminal FLAG-tagged human MC1R expressed in HEK293 cells assessed as potentiation of alpha-MSH-induced cAMP accumulation at 100 uM incubated for 3 hrs by luciferase reporter gene assay; format: functional, cell-based
Target sequence in this assay (Q01726 whole entry, looked up): as the sequence (Q01726 whole entry) above

T1 sequence (P32245 whole entry): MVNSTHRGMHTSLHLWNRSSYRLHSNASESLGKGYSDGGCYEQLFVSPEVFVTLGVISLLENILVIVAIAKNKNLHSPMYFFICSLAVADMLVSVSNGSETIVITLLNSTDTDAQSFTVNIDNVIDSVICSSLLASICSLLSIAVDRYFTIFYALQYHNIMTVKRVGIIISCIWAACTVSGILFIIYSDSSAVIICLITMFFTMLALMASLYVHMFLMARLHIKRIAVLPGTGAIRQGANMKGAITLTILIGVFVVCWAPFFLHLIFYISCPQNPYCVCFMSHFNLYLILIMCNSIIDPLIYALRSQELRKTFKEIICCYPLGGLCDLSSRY
Chain of Potassium voltage-gated channel subfamily A member 5 (Homo sapiens) (P22460 whole entry): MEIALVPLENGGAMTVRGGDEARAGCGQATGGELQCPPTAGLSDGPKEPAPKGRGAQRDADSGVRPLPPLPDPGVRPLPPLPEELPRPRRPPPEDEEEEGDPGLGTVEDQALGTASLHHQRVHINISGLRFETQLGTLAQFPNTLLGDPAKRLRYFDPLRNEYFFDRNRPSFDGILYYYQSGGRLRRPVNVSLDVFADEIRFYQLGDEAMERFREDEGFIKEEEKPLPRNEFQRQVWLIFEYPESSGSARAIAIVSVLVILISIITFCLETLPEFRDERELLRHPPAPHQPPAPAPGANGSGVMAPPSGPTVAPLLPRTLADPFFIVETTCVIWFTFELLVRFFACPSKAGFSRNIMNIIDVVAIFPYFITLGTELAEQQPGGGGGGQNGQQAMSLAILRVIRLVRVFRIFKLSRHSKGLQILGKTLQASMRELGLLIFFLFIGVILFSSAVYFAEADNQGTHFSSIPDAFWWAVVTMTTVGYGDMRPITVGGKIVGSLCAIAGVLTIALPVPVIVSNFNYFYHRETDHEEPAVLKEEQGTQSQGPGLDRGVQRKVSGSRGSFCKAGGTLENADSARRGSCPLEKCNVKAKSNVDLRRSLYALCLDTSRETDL
Chain of Sodium channel protein type 5 subunit alpha (Q14524 whole entry): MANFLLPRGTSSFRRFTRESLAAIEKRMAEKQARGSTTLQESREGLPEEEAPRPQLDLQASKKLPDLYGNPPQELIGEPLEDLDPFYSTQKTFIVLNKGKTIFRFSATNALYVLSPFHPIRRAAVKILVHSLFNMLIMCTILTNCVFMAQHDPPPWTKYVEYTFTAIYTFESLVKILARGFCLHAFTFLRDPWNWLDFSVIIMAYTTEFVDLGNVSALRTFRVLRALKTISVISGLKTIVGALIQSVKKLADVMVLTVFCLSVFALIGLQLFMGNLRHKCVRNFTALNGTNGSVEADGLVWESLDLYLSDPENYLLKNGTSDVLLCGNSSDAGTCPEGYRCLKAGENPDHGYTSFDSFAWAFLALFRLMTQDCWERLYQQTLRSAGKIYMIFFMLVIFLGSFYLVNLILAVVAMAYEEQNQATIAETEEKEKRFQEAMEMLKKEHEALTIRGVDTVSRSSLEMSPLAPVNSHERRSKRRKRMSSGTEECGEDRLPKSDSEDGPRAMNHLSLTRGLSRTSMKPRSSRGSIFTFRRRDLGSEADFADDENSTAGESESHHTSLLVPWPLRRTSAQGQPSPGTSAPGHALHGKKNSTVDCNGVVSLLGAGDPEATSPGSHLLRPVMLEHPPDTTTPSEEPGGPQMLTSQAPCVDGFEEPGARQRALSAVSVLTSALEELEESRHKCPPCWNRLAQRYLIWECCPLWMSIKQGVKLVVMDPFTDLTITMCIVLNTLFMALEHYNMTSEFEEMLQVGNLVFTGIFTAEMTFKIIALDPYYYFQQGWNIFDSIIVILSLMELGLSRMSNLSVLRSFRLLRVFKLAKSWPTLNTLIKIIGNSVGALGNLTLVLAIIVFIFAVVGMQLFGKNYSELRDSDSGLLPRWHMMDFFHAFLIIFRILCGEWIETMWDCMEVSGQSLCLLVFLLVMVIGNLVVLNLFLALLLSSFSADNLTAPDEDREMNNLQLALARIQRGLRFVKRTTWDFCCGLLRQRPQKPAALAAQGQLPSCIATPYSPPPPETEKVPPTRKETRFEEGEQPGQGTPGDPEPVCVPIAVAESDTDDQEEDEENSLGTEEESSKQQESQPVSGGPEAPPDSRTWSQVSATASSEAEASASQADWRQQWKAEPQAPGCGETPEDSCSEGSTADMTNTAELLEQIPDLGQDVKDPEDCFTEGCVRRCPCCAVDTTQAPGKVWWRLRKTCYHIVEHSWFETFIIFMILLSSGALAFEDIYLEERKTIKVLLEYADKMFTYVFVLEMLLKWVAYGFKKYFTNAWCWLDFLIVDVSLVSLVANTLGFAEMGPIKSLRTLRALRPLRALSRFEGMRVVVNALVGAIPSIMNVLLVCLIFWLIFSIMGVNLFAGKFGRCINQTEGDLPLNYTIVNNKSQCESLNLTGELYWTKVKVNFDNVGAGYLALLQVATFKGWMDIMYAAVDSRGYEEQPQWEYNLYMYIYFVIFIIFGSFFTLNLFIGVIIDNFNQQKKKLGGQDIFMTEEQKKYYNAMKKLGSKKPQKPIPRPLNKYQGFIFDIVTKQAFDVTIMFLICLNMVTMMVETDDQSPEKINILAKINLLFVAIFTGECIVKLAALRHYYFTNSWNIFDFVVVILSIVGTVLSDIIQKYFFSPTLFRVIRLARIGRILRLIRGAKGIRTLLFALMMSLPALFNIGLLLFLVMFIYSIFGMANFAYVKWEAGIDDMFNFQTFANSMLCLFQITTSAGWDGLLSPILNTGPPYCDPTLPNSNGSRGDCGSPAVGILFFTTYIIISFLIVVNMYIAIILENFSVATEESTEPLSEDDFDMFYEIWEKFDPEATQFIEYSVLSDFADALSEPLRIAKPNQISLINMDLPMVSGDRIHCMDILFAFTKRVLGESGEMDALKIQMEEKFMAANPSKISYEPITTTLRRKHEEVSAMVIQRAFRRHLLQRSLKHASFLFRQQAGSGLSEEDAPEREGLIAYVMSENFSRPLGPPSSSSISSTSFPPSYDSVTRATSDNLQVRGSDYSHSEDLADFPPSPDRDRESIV
Chain of Voltage-gated potassium channel KCNC1 (Homo sapiens) (P48547 whole entry): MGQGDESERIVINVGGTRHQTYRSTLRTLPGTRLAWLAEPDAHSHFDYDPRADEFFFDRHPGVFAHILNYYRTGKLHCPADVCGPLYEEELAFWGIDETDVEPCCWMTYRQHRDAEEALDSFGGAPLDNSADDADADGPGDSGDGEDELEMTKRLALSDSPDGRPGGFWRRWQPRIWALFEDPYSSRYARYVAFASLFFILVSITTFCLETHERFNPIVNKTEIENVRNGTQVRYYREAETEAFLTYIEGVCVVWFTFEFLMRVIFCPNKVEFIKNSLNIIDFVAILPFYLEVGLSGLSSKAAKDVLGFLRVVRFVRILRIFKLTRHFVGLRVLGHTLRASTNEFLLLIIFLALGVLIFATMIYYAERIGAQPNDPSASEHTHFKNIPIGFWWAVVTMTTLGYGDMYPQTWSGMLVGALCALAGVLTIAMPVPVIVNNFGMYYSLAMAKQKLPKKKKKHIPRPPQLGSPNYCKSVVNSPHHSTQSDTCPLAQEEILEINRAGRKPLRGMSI
Chain of G protein-activated inward rectifier potassium channel 1 (Homo sapiens) (P48549 whole entry, the tested form may be a part): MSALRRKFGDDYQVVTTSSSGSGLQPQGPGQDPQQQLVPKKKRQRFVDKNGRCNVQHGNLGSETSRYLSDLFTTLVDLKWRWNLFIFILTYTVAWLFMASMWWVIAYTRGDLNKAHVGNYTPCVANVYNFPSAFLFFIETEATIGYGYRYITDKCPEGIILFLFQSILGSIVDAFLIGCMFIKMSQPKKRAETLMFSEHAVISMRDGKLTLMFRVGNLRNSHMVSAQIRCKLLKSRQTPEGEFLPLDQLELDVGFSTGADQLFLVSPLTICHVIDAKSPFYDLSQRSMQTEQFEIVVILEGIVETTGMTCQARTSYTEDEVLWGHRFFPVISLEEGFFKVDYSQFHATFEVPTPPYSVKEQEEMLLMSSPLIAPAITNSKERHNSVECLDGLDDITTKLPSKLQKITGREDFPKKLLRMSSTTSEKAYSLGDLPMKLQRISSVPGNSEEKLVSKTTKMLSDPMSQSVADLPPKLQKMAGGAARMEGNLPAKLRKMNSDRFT
Chain of Neuronal acetylcholine receptor subunit alpha-7 (Homo sapiens) (P36544 whole entry): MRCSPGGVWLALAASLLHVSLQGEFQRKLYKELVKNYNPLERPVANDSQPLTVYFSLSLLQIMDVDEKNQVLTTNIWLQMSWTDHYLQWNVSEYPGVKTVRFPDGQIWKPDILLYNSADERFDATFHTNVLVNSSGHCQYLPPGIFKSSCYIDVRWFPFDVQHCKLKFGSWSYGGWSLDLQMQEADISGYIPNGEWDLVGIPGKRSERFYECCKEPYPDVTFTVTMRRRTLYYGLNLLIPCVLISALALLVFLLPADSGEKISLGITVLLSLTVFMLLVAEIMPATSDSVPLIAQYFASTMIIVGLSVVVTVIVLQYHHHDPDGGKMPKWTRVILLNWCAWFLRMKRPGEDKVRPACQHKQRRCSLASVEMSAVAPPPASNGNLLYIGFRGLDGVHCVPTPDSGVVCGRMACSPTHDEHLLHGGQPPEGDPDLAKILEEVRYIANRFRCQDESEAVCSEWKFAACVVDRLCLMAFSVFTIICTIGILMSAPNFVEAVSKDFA

SMILES | inhibition (INH) [1] | inhibition [2] | inhibition (INH) [3] | Activity (Melanocortin receptor 4 [4]) | Ki (Melanocortin receptor 5) | inhibition [5] | Activity (HEK293) | inhibition [6] | inhibition (INH) [7] | inhibition [8] | Ki (Melanocortin receptor 4 [9]) | inhibition [10] | inhibition [11] | inhibition [12] | inhibition [13] | inhibition [14] | inhibition [15] | inhibition [16] | Ki (Melanocortin receptor 3) | Ki [17] | further results
CC[C@H](C)[C@@H]1NC(=O)[C@H](C)NC(=O)[C@H](CCCCN)NC(=O)[C@H](CC(C)C)NC(=O)[C@@H]2CSSC[C@@H](C(=O)O)NC(=O)[C@H](CCCCN)NC(=O)[C@@H]3CSSC[C@H](NC(=O)[C@H](CCC(=O)O)NC(=O)[C@H](C(C)C)NC(=O)[C@H](CO)NC(=O)[C@H](C)NC(=O)[C@H](CO)NC(=O)[C@@H](NC(=O)[C@H](CCCNC(=N)N)NC(=O)[C@H](CCSC)NC(=O)[C@H](CC(=O)O)NC(=O)[C@H](CCSC)NC(=O)[C@@H](N)CCC(N)=O)CSSC[C@H](NC(=O)[C@H](CCCCN)NC(=O)CNC(=O)[C@H](Cc4ccccc4)NC(=O)[C@H]([C@@H](C)CC)NC(=O)[C@H](CO)NC(=O)CNC1=O)C(=O)N[C@@H](CCSC)C(=O)N[C@@H](CC(N)=O)C(=O)N[C@@H](CCCCN)C(=O)N[C@@H](CCCCN)C(=O)N3)C(=O)N[C@@H](CCCCN)C(=O)N[C@@H](CCC(N)=O)C(=O)N[C@@H](CCCCN)C(=O)N2 (H-QMDMRCSASVECKQKCLKAIGSIFGKCMNKKCKC-OH; disulfide 6-27, 12-32, 16-34) | Not Active | inactive | Not Active | inactive | 2.2 µM | inactive | inactive | inactive | Not Active | inactive | 2.6 µM | inactive | inactive | inactive | inactive | inactive | inactive | inactive | 3.9 µM | 2900 nM | inhibition [18]: inactive; inhibition [19]: inactive; inhibition (INH) [20]: Not Active; inhibition [21]: inactive; inhibition (Melanocortin receptor 4 [22]): 86%; inhibition [23]: inactive; Activity [24]: Active; inhibition [25]: inactive; inhibition [26]: inactive; Activity (Melanocortin receptor 4 [27]): inactive; inhibition [28]: inactive; inhibition [29]: inactive; inhibition [30]: inactive; Activity [31]: Active
CC[C@H](C)[C@@H]1NC(=O)[C@@H]2CCCN2C(=O)CNC(=O)[C@H](CO)NC(=O)[C@@H]2CSSC[C@@H]3NC(=O)[C@H]([C@@H](C)O)NC(=O)CNC(=O)[C@H](CSSC[C@H](NC(=O)[C@@H](N)CCCNC(=N)N)C(=O)N[C@@H](CC(C)C)C(=O)N[C@@H](Cc4cnc[nH]4)C(=O)N[C@@H](C)C(=O)NCC(=O)N[C@@H](C)C(=O)N[C@@H](C)C(=O)N2)NC(=O)[C@H](CSSC[C@@H](C(=O)N[C@H](C(=O)O)[C@@H](C)O)NC(=O)[C@H](CCCCN)NC(=O)[C@H](CCCNC(=N)N)NC(=O)[C@H](CCCNC(=N)N)NC(=O)[C@H](CO)NC3=O)NC(=O)[C@@H]2CCCN2C(=O)[C@H]([C@@H](C)CC)NC(=O)[C@H](CCCCN)NC(=O)[C@H](CCC(N)=O)NC1=O (H-RCLHAGAACSGPIQKIPCCGTCSRRKCT-OH; disulfide 2-19, 9-22, 18-27) | Not Active | inactive | Not Active | inactive | 10 µM | inactive | inactive | inactive | Not Active | inactive | 7.1 µM | inactive | inactive | inactive | inactive | inactive | inactive | inactive | 19.8 µM | 1800 nM | inhibition [18]: inactive; inhibition [19]: inactive; inhibition (INH) [20]: Not Active; inhibition [21]: inactive; inhibition (Melanocortin receptor 4 [22]): 97%; inhibition [23]: inactive; Activity [24]: Active; inhibition [25]: inactive; inhibition [26]: inactive; Activity (Melanocortin receptor 4 [27]): inactive; inhibition [28]: inactive; inhibition [29]: inactive; inhibition [30]: inactive; Activity [31]: Active
